In brackets after ≈: the same amount, converted by molar mass. Activity calls are given as the source filed them. No cut-off for these calls is given here.
Assays:
[1] = system: Mycobacterium tuberculosis; test: Antimycobacterial activity against Mycobacterium tuberculosis H37Rv CNCTC My 331/88 after 14 days by microdilution method; assay type: functional; settings: H37Rv CNCTC My 331/88, 336 h
Method in brief: (§1)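 Compounds in DMSO were diluted in Šula's semisynthetic medium, pH 5.5, to final 200–3.125 μg/mL, with DMSO at most 1% (v/v). Mycobacteria were added as a suspension in isotonic saline and grown at 37 °C. MIC was read visually after 14 days as the lowest concentration inhibiting growth.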

[2] = system: Mycobacterium kansasii; test: Antimycobacterial activity against Mycobacterium kansasii CNCTC My 235/80 after 6 days by microdilution method; assay type: functional; settings: CNCTC My 235/80, 144 h
Method in brief: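 Compounds were dissolved in DMSO and diluted in Šula's semisynthetic medium at pH 5.5, at final concentrations of 200 to 3.125 μg/mL in twofold steps; DMSO stayed ≤1% v/v. The strain was added as a suspension in isotonic saline and incubated at 37 °C. Growth was read visually after 6 days; MIC is the lowest concentration that inhibited growth. Pyrazinamide served as standard.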

[3] = system: Mycobacterium avium; test: Antimycobacterial activity against Mycobacterium avium CNCTC My 80/72 after 14 days by microdilution method; assay type: functional; settings: CNCTC My 80/72, 336 h; method in brief: as §1
[4] = system: Mycobacterium avium; test: Antimycobacterial activity against Mycobacterium avium CNCTC My 152/73 after 14 days by microdilution method; assay type: functional; settings: CNCTC My 152/73, 336 h; method in brief: as §1
[5] = system: Staphylococcus aureus; test: Antibacterial activity against Staphylococcus aureus CCM 4516/08 after 24 to 48 hrs by broth microdilution method; assay type: functional, organism-based
Method in brief: (§2)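 Strains subcultured on Mueller-Hinton agar at 35 °C and passaged onto MHA before testing. Inoculum suspended in sterile 0.85% saline and adjusted to 0.5 McFarland (1.5×10^8 CFU/mL). Compounds in DMSO (final ≤1% v/v) in Mueller-Hinton broth at pH 7.0, with medium and DMSO-alone controls. Static incubation at 35 °C; MIC taken as 95% growth inhibition versus control at 24 and 48 h.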

[6] = system: Escherichia coli; test: Antibacterial activity against Escherichia coli CCM 4517 after 24 to 48 hrs by broth microdilution method; assay type: functional, organism-based; method in brief: as §2
[7] = system: Pseudomonas aeruginosa; test: Antibacterial activity against Pseudomonas aeruginosa CCM 1961 after 24 to 48 hrs by broth microdilution method; assay type: functional, organism-based; method in brief: as §2
[8] = system: Staphylococcus aureus; test: Antibacterial activity against methicillin-resistant Staphylococcus aureus H 5996/08 after 24 to 48 hrs by broth microdilution method; assay type: functional, organism-based
Method in brief: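 Strains were subcultured on Mueller-Hinton agar at 35 °C, and the inoculum was suspended in 0.85% saline to 0.5 McFarland (1.5×10^8 CFU/mL). Microdilution was done in Mueller-Hinton broth, pH 7.0, with final DMSO at most 1% (v/v). MIC, set at 95% growth inhibition versus control, was read after 24 and 48 h of static incubation at 35 °C.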

[9] = system: Staphylococcus epidermidis; test: Antibacterial activity against Staphylococcus epidermidis H 6966/08 after 24 to 48 hrs by broth microdilution method; assay type: functional, organism-based
[10] = system: Enterobacter sp.; test: Antibacterial activity against Enterobacter sp. J 14365/ 08 after 24 to 48 hrs by broth microdilution method; assay type: functional, organism-based
[11] = system: Klebsiella pneumoniae; test: Antibacterial activity against Klebsiella pneumoniae D11750/08 after 24 to 48 hrs by broth microdilution method; assay type: functional, organism-based
[12] = system: Klebsiella pneumoniae; test: Antibacterial activity against ESBL-positive Klebsiella pneumoniae J 14368/08 after 24 to 48 hrs by broth microdilution method; assay type: functional, organism-based
[13] = system: Candida albicans; test: Antifungal activity against Candida albicans ATCC 44859 after 24 hrs by broth microdilution method; assay type: functional
Method in brief: (§3)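 Broth microdilution. Compounds in DMSO were diluted twofold in RPMI 1640 with glutamine, buffered to pH 7.0 with MOPS. Final DMSO was at most 2.5% (v/v). Plates were incubated statically, in the dark and humid, at 35 °C and read at 24 and 48 h.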

[14] = system: Candida tropicalis; test: Antifungal activity against Candida tropicalis 156 after 24 hrs by broth microdilution method; assay type: functional; method in brief: as §3
[15] = system: Pichia kudriavzevii; test: Antifungal activity against Candida krusei E28 after 24 hrs by broth microdilution method; assay type: functional; method in brief: as §3
[16] = system: Nakaseomyces glabratus; test: Antifungal activity against Candida glabrata 20/I after 24 hrs by broth microdilution method; assay type: functional; method in brief: as §3
[17] = system: Trichosporon beigelii; test: Antifungal activity against Trichosporon beigelii 1188 after 24 hrs by broth microdilution method; assay type: functional; method in brief: as §3
[18] = system: Aspergillus fumigatus; test: Antifungal activity against Aspergillus fumigatus 231 after 24 hrs by broth microdilution method; assay type: functional; method in brief: as §3
[19] = system: Lichtheimia corymbifera; test: Antifungal activity against Absidia corymbifera 272 after 24 hrs by broth microdilution method; assay type: functional; method in brief: as §3
[20] = system: Trichophyton mentagrophytes; test: Antifungal activity against Trichophyton mentagrophytes 445 after 72 hrs by broth microdilution method; assay type: functional
Method in brief: (§4)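 Trichophyton mentagrophytes was tested by twofold broth microdilution in MOPS-buffered RPMI 1640 with glutamine, pH 7.0, with final DMSO at most 2.5% (v/v). Incubation was static, dark and humid at 35 °C, and plates were read at 72 and 120 h.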

[21] = system: Trichophyton mentagrophytes; test: Antifungal activity against Trichophyton mentagrophytes 445 after 120 hrs by broth microdilution method; assay type: functional; method in brief: as §4
[22] = system: Candida albicans; test: Antifungal activity against Candida albicans ATCC 44859 after 48 hrs by broth microdilution method; assay type: functional; method in brief: as §3
[23] = system: Candida tropicalis; test: Antifungal activity against Candida tropicalis 156 after 48 hrs by broth microdilution method; assay type: functional; method in brief: as §3
[24] = system: Pichia kudriavzevii; test: Antifungal activity against Candida krusei E28 after 48 hrs by broth microdilution method; assay type: functional; method in brief: as §3
[25] = system: Nakaseomyces glabratus; test: Antifungal activity against Candida glabrata 20/I after 48 hrs by broth microdilution method; assay type: functional; method in brief: as §3
[26] = system: Trichosporon beigelii; test: Antifungal activity against Trichosporon beigelii 1188 after 48 hrs by broth microdilution method; assay type: functional; method in brief: as §3
[27] = system: Aspergillus fumigatus; test: Antifungal activity against Aspergillus fumigatus 231 after 48 hrs by broth microdilution method; assay type: functional; method in brief: as §3
[28] = system: Lichtheimia corymbifera; test: Antifungal activity against Absidia corymbifera 272 after 48 hrs by broth microdilution method; assay type: functional; method in brief: as §3

Compound	MIC [1]	MIC [2]	MIC [3]	MIC [4]	Activity [5]	Activity [6]	Activity [7]	Activity [8]	Activity [9]	Activity [10]	Activity [11]	Activity [12]	further results
N#Cc1ncc(C(N)=O)nc1NC1CCCCCC1	> 200 µg/mL	> 200 µg/mL	> 200 µg/mL	> 200 µg/mL	inactive	inactive	inactive	inactive	inactive	inactive	inactive	inactive	–
CCCCNc1nc(C(N)=O)cnc1C#N	> 200 µg/mL	> 200 µg/mL	> 200 µg/mL	> 200 µg/mL	inactive	inactive	inactive	inactive	inactive	inactive	inactive	inactive	–
NC(=O)c1cnccn1 [PYRAZINAMIDE]	12.5 µg/mL (≈ 102 µM)	> 200 µg/mL	> 200 µg/mL	> 200 µg/mL	–	–	–	–	–	–	–	–	–
N#Cc1ncc(C(N)=O)nc1NC1CCCC1	> 200 µg/mL	> 200 µg/mL	> 200 µg/mL	> 200 µg/mL	inactive	inactive	inactive	inactive	inactive	inactive	inactive	inactive	–
N#Cc1ncc(C(N)=O)nc1NC1CCCCC1	> 200 µg/mL	> 200 µg/mL	> 200 µg/mL	> 200 µg/mL	inactive	inactive	inactive	inactive	inactive	inactive	inactive	inactive	–
CCCCCCNc1nc(C(N)=O)cnc1C#N	12.5 µg/mL (≈ 50.5 µM)	> 200 µg/mL	> 200 µg/mL	> 200 µg/mL	inactive	inactive	inactive	inactive	inactive	inactive	inactive	inactive	–
NYSTATIN	–	–	–	–	–	–	–	–	–	–	–	–	MIC [13]: 0.98 µM; MIC [14]: 1.95 µM; MIC [15]: 1.95 µM; MIC [16]: 1.95 µM; MIC [17]: 1.95 µM; MIC [18]: 1.95 µM; MIC [19]: 15.6 µM; MIC [20]: 3.9 µM; MIC [21]: 7.81 µM; MIC [22]: 1.95 µM; MIC [23]: 3.9 µM; MIC [24]: 3.9 µM; MIC [25]: 1.95 µM; MIC [26]: 1.95 µM; MIC [27]: 3.9 µM; MIC [28]: 31.2 µM
CCNc1nc(C(N)=O)cnc1C#N	100 µg/mL (≈ 523 µM)	> 200 µg/mL	> 200 µg/mL	> 200 µg/mL	inactive	inactive	inactive	inactive	inactive	inactive	inactive	inactive	–

From ChEMBL document CHEMBL1671800, “Synthesis and antimycobacterial properties of N-substituted 6-amino-5-cyanopyrazine-2-carboxamides” (2011)
